Data set [1] deals with Bel7402/5-FU. Kind of data set: Induction of apoptosis in human Bel7402/5-FU assessed as viable cells at 1 uM incubated for 48 hrs by annexinV-FITC/propidium iodide staining based flow cytometry (reference value: 96.9 to 97.1 %).
Data set [2] has as its system Bel7402/5-FU. Description: Induction of apoptosis in human Bel7402/5-FU assessed as apoptotic cells at 0.5 uM incubated for 48 hrs by annexinV-FITC/propidium iodide staining based flow cytometry (reference value: 3.37 +/- 0.47 %).
The subject of data set [3] is Bel7402/5-FU. Kind of data set: Increase in ADR intracellular accumulation in human Bel7402/5-FU cells preincubated for 24 hrs followed by adriamycin addition measured after 1 hr by flow cytometry.
Data set [4] deals with Bel7402/5-FU. Description: Induction of apoptosis in human Bel7402/5-FU assessed as apoptotic cells at 5 uM incubated for 48 hrs by annexinV-FITC/propidium iodide staining based flow cytometry (reference value: 3.37 +/- 0.47 %).
Data set [5] deals with Bel7402/5-FU. Kind of data set: Down regulation of Pgp expression in human Bel7402/5-FU cells at 0.5 uM incubated for 24 hrs by flow cytometry.
The subject of data set [6] is Bel7402/5-FU. Kind of data set: Induction of apoptosis in human Bel7402/5-FU assessed as early apoptotic cells at 5 uM incubated for 48 hrs by annexinV-FITC/propidium iodide staining based flow cytometry (reference value: 20.1 %).
The test system of data set [7] is Bel7402/5-FU. Description: Induction of apoptosis in human Bel7402/5-FU cells assessed as activation of caspase-9 at 0.5 to 5 uM incubated for 24 hrs by Western blot analysis. Type of data set: functional, cell-based. The method in brief:
(§1)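 Bel-7402/5-FU cells were seeded at 5 × 10⁵ per well and left 12 h, then treated with four concentrations (0.5, 1, 2, 5) for 24 h. Cells were PBS-washed and lysed in RIPA on ice for 30 min, then denatured at 100 °C for 5 min. Lysates went through SDS-PAGE and PVDF transfer, 5% milk blocking for 1 h at room temperature, primary antibodies, and HRP secondary for 2 h at room temperature.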

Data set [8] relates to Bel7402/5-FU. Kind of data set: Induction of apoptosis in human Bel7402/5-FU cells assessed as downregulation of Bcl-2 expression at 0.5 to 5 uM incubated for 24 hrs by Western blot analysis. It is filed as functional, cell-based. The method in brief: as §1
Data set [9] concerns Bel7402/5-FU. Kind of data set: Induction of apoptosis in human Bel7402/5-FU assessed as necrotic cells at 5 uM incubated for 48 hrs by annexinV-FITC/propidium iodide staining based flow cytometry (reference value: 0.157 %).
Data set [10] concerns Bel7402/5-FU. Description: Induction of apoptosis in human Bel7402/5-FU cells assessed as activation of caspase-3 at 0.5 to 5 uM incubated for 24 hrs by Western blot analysis. Type of data set: functional, cell-based. The method in brief: as §1
Data set [11] is described as follows: Therapeutic index, ratio of IC50 for mouse 3T3 cells to IC50 for human Bel7402/5-FU cells. Type of data set: toxicity. The following applies: mouse 3T3 cells versus human Bel7402/5-FU cells, read-out: TI.
Data set [12] concerns Bel7402/5-FU. Description: Induction of apoptosis in human Bel7402/5-FU assessed as early apoptotic cells at 2.5 uM incubated for 48 hrs by annexinV-FITC/propidium iodide staining based flow cytometry (reference value: 20.1 to 20.3 %).
Data set [13] relates to Bel7402/5-FU. Description: Induction of apoptosis in human Bel7402/5-FU assessed as late apoptotic cells at 1 uM incubated for 48 hrs by annexinV-FITC/propidium iodide staining based flow cytometry (reference value: 0.268 to 0.945 %).
Data set [14] concerns Bel7402/5-FU. Kind of data set: Induction of apoptosis in human Bel7402/5-FU assessed as necrotic cells at 1 uM incubated for 48 hrs by annexinV-FITC/propidium iodide staining based flow cytometry (reference value: 0.024 to 0.157 %).
Data set [15] has as its system Bel7402/5-FU. Description: Induction of apoptosis in human Bel7402/5-FU cells assessed as increase in cytochrome C level at 0.5 to 5 uM incubated for 24 hrs by Western blot analysis. It is filed as functional, cell-based. In a few lines: as §1
Data set [16] deals with Bel7402/5-FU. Description: Induction of apoptosis in human Bel7402/5-FU cells assessed as increase in irregular nuclear morphology incubated for 48 hrs by DAPI staining based fluorescence microscopic analysis. Type of data set: functional, cell-based. In a few lines:
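Bel-7402/5-FU cells were seeded at 5 × 10⁵ per well and left 12 h, then exposed at three concentrations (1, 2, 5) for 48 h. Cells were washed three times in PBS and stained with DAPI for 10 min at room temperature. Nuclear morphology was scored by fluorescence microscopy.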

Data set [17] concerns Bel7402/5-FU. Kind of data set: Induction of apoptosis in human Bel7402/5-FU assessed as viable cells at 2.5 uM incubated for 48 hrs by annexinV-FITC/propidium iodide staining based flow cytometry (reference value: 96.9 to 97.1 %).
Data set [18] relates to Bel7402/5-FU. Kind of data set: Antiproliferative activity against human Bel7402/5-FU incubated for 72 hrs by MTT assay. Type of data set: functional, cell-based. The method in brief:
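Bel-7402 and its 5-FU-resistant subline were kept in RPMI-1640 with 10% FBS and 1% penicillin/streptomycin at 37 °C under 5% CO2. Cells were seeded at 5000 per well and left for 12 h, then exposed to a concentration series for 72 h. MTT stock (5 mg/mL) was added for 4 h and the product dissolved in DMSO. OD was read at 570 nm and IC50 obtained by curve fitting.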

Data set [19] in a line: Therapeutic index, ratio of IC50 for mouse 3T3 cells to IC50 for human Bel7402 cells. The following applies: mouse 3T3 cells versus human Bel7402 cells, read-out: TI. It is filed as toxicity.
Data set [20] deals with Bel7402/5-FU. Description: Down regulation of ABCG2 expression in human Bel7402/5-FU cells incubated for 24 hrs by western blot analysis. It is filed as functional, cell-based. In a few lines: as §1
In data set [21] the test system is Bel7402/5-FU. Description: Induction of apoptosis in human Bel7402/5-FU cells assessed as downregulation of Bcl-xl expression at 0.5 to 5 uM incubated for 24 hrs by Western blot analysis. Type of data set: functional, cell-based. In a few lines:
as §1

For data set [22], the system named is Bel7402/5-FU. Kind of data set: Induction of apoptosis in human Bel7402/5-FU assessed as apoptotic cells at 2.5 uM incubated for 48 hrs by annexinV-FITC/propidium iodide staining based flow cytometry (reference value: 3.37 +/- 0.47 %).
Data set [23] relates to Bel7402/5-FU. Kind of data set: Induction of apoptosis in human Bel7402/5-FU assessed as necrotic cells at 2.5 uM incubated for 48 hrs by annexinV-FITC/propidium iodide staining based flow cytometry (reference value: 0.024 to 0.157 %).
Data set [24] deals with Bel7402/5-FU. Description: Induction of apoptosis in human Bel7402/5-FU assessed as apoptotic cells at 1 uM incubated for 48 hrs by annexinV-FITC/propidium iodide staining based flow cytometry (reference value: 3.37 +/- 0.47 %).

From ChEMBL document CHEMBL4311977, “Design and synthesis of parthenolide and 5-fluorouracil conjugates as potential anticancer agents against drug resistant hepatocellular carcinoma” (Eur J Med Chem, 2019) come the findings set out here.

The source made the active and inactive calls. The rule behind the calls is not given here.

Consider `C=C1C(=O)O[C@H]2[C@H]1CC/C(COC(=O)Cn1cc(F)c(=O)n(Cc3ccc(C(F)(F)F)cc3)c1=O)=C\CC[C@@]1(C)O[C@@H]21`, for which, in the data set on Bel7402/5-FU [1], the viability at 1 µM amounted to 94.3%. Besides, the Activity in the data set on Bel7402/5-FU [2] is 3.97%; with Bel7402/5-FU [3] it was “Dose-dependent effect”; with Bel7402/5-FU [4], 77.97%; with Bel7402/5-FU [6], 18.1 - 82.7%; with Bel7402/5-FU [9], 1.49 - 1.75%; with Bel7402/5-FU [12], 7.75%. Besides, the Activity is 0.909% with Bel7402/5-FU [13]; 1.9% in the data set on Bel7402/5-FU [14]; “Dose-dependent effect” with Bel7402/5-FU [16]; “Dose-dependent effect” with Bel7402/5-FU [20]; 14.43% in the data set on Bel7402/5-FU [22]; 1.87% in the data set with Bel7402/5-FU [23]. Besides, in the data set with Bel7402/5-FU [24], the Activity was determined as 4.9%. The outcome in the data set with Bel7402/5-FU [5], in the data set on Bel7402/5-FU [7], with Bel7402/5-FU [8], with Bel7402/5-FU [10], in the data set with Bel7402/5-FU [15] and in the data set with Bel7402/5-FU [21] was Active. In addition, the selectivity ratio in [11] and in data set [19] was 2.3 in each case. In addition, in the data set on Bel7402/5-FU [17], the viability at 2.5 µM amounted to 85.6%. Also, in the data set with Bel7402/5-FU [18], it took 2250 nM to reach half-maximal inhibition (IC50).
